Screening data from PubChem BioAssay.
Candida biofilm – kills Candida albicans biofilms; C. albicans biofilm + clotrimazole, Alamar Blue; inhibition, % at 6 µM; 0.14% of 85,000 active; AID 834;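 active = inhibition above 20%; inactive = inhibition below 20%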;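 note: preformed 24 hr biofilms exposed to compound for 48 hr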
PTK2B oligo ant – Pyk2 (human) oligomerization antagonism. Q14289. Q293 cells, Pyk2 FERM NanoBiT luminescence; active compounds read low. z-score (the deposit names both 25 µM and 10 µM). 0.83% of 99,000 active. AID 1347419;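 active = Z-score of -3 or lower, scaled per plate to the spread of control and sample wells; inactive = z-score above -3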;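 note: negative z-score means lost luminescence so less FERM oligomerization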
FAK inh – blocks human focal adhesion kinase activity. Q05397. AID 727. 0.84% of 97,000 active. biochemical FAK kinase activity assay. inhibition, %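 (tested at 7 µM)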
PostGolgi ctrl – yeast control strain growth, post-Golgi counter-screen. efflux-deficient yeast background strain, growth absorbance A615, 16 h. inhibition, % at 10 µM. 5% of 98,000 active. AID 738; in the data active = inhibition above about 30%
PostGolgi yeast – growth inhibition of a yeast mutant, post-Golgi transport screen. post-Golgi transport phenotypic cell assay. inhibition, % at 10 µM. 0.9% of 98,000 active; in the data active = inhibition above about 30%;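 note: yeast cells grown in 1536-well plates; yeast grown about 18 h at 30C before absorbance read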
Ecoli tolC – blocks growth of E. coli BW25113 tolC mutant; OD615; growth inhibition, % at 10 µM (by protocol); 2.2% of 65,000 active; AID 573;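 active = growth inhibition at or above a cutoff equal to the mean over every tested compound plus 3 SD, cut at about 60% in these data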;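 note: growth measured after 20 h incubation at 37 °C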
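Assay system: tolC-deleted E. coli BW25113. Medium: kanamycin-containing LB broth (50 µg/mL). Dosing: 10 µM final, single dose. Timing: bacterial growth with compound for 20 h at 37 °C. Detection: A615 absorbance measurement. Read-out basis: growth inhibition in percent.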
FAK inh conf – confirmation of human focal adhesion kinase (FAK) inhibitors; shares compounds with FAK inh; FAK kinase biochemical inhibition assay; inhibition, % at 7 µM; 28% of 750 active; AID 794
Each line names hits and unclear results; the compound was inactive in the other large screens (follow-up assays come after a bar, where shown). This is a sample that favours compounds with a hit; in the whole collection about 6.9% have one here. Cut-off read from the data, not from the text of the source, unless noted: active = inhibition above about 19%; inactive = the rest.

O=c1oc2c3c4c(cc2s1)CCCN4CCC3	FAK inh 20 | FAK inh conf inactive
O=C(Nc1ccc(Cl)c(Cl)c1)N1CCSC1c1ccco1 (centres undefined)	FAK inh 26, Ecoli tolC 100 | FAK inh conf inactive
COc1ccc(CNC(N)=O)cc1	none (no result: PostGolgi ctrl, PostGolgi yeast, Ecoli tolC)
S=C(c1cn(CCOc2ccccc2)c2ccccc12)N1CCCC1	none (no result: Candida biofilm, Ecoli tolC)
C/C(O)=c1/ccc2cccc3nc(C)nc1c23	FAK inh 24, Ecoli tolC 73 | FAK inh conf inactive
CCCc1cc(C(=O)N(C2CCCCC2)C2CCCCC2)no1	none (no result: PTK2B oligo ant)
CCc1ccc(CNc2ccc(O)cc2)cc1	FAK inh 56.3 | FAK inh conf inactive
NS(=O)(=O)c1ccc(CCNc2cc(=O)n(Cc3ccc(F)cc3)c(=O)[nH]2)cc1	none (no result: FAK inh)
Nc1ccc(N2CCCCCC2)cc1	FAK inh 28 (no result: PTK2B oligo ant) | FAK inh conf inactive
Cc1ccc(NC(=O)CN2C(=O)S/C(=C\c3cccn3-c3cccc(C(=O)O)c3)C2=O)c(C)c1	FAK inh 65 (no result: Candida biofilm, Ecoli tolC) | FAK inh conf inactive
COc1ccc(C(=O)Nc2nc3ccc4nc(C)sc4c3s2)cc1	FAK inh 27.0 (no result: PTK2B oligo ant, Ecoli tolC) | FAK inh conf 37.8
O=C(c1ccco1)N(CCC(c1ccccc1)c1ccco1)Cc1ccco1 (centres undefined)	FAK inh 20 (no result: Candida biofilm, Ecoli tolC) | FAK inh conf inactive
CCC(=O)Nc1sc2c(c1C(N)=O)CCC2	FAK inh 21.4, PostGolgi ctrl 31.0 | FAK inh conf inactive
CCC(NC(=O)NCCCn1ccnc1)(C(F)(F)F)C(F)(F)F	none (no result: FAK inh)
COc1ccc(CNC(=O)CN(Cc2ccccc2)S(=O)(=O)c2ccc(Cl)cc2)cc1	none (no result: Ecoli tolC)
COC(=O)c1ccc(CSc2nc(C(F)(F)F)c3c(c2C#N)CCC3)o1	none
Cc1cccc(Oc2c(C=O)c3ccccc3n2C)c1	none (no result: Candida biofilm, Ecoli tolC)
CC(=O)c1ccc(OCC(O)CN2C(C)CCCC2C)cc1 (centres undefined)	none (no result: PTK2B oligo ant)
NS(=O)(=O)c1ccc(NS(=O)(=O)c2ccc(NC(=O)c3ccc(-c4ccccc4)cc3)cc2)cc1	FAK inh 29.6 (no result: Candida biofilm, Ecoli tolC) | FAK inh conf inactive
Cc1nc2ccccc2nc(C)c1=NO	none (no result: Ecoli tolC)
Cc1ccc(S(=O)(=O)N2CCC(C(=O)N(C)C3CCS(=O)(=O)C3)CC2)cc1 (centres undefined)	none (no result: Ecoli tolC)
Cc1cccc(NC(=O)C2CCCN(S(=O)(=O)c3cccc4nsnc34)C2)c1 (centres undefined)	FAK inh 94 (no result: Ecoli tolC) | FAK inh conf inactive
c1ccc2c(c1)nc(N1CCOCC1)c1c3ccccc3[nH]c21	FAK inh 31.1 | FAK inh conf inactive
N#Cc1nc(-c2cccs2)oc1NCc1ccccc1	FAK inh 22 | FAK inh conf inactive
Cc1oc(-c2ccccc2F)nc1CS(=O)(=O)CC(=O)NCCCc1ccccc1	none (no result: PTK2B oligo ant, FAK inh)
C=CCn1c(SCC(=O)N2CCCC2)nc2scc(-c3cccs3)c2c1=O	FAK inh 40.5 (no result: Candida biofilm, Ecoli tolC) | FAK inh conf 30.5
NC(=O)c1c(NC(=O)c2ccco2)sc2c1CCC2	FAK inh 20.1 (no result: Ecoli tolC) | FAK inh conf inactive
COc1ccc(C(=O)N2CCN(C(=O)CC(C)C)CC2)cc1OC	none
Cn1c(=O)n(CCc2ccccc2)c(=O)c2c1nc1n2CCN1Cc1ccco1	none
C=CCn1c(=O)/c(=C\c2ccsc2)s/c1=C(/C#N)C(=O)NCCN1CCOCC1	none
CC(C)c1cc(C(N)=O)c(NC(=O)C2CCC2)s1	FAK inh 24 | FAK inh conf inactive
COc1ccc(NC(=O)C(=O)NCCN2CCN(C(=O)c3cccs3)CC2)cc1	none (no result: PostGolgi ctrl, PostGolgi yeast, Ecoli tolC)
CCN1C(=O)c2cccc3c(S(=O)(=O)NCc4ccco4)ccc1c23	FAK inh 21 | FAK inh conf inactive
Cc1c(NC(=O)c2ccc(Br)o2)cccc1C(=O)O	none (no result: Ecoli tolC)
CCN(CC)CCn1c2ccccc2c2cnc(N)c(C#N)c21	FAK inh 40, PostGolgi ctrl 52 (no result: Ecoli tolC) | FAK inh conf inactive
COc1ccc(S(=O)(=O)Nc2cc(Sc3ncn[nH]3)c(O)c3ccccc23)cc1	FAK inh 45.5 (no result: Candida biofilm, PTK2B oligo ant, Ecoli tolC) | FAK inh conf inactive
COc1ccc(-c2nnc(Nc3nc4c(OC)cccc4s3)o2)cc1	FAK inh 55.9 | FAK inh conf 26.7
COC(=O)Cc1ccc2c3ccccc3n(C)c2c1	FAK inh 41.3 | FAK inh conf 31.7
Cc1ccc(OCC(=O)N2CCCCC2)c(Br)c1	none
Nc1ccc2c(c1)C(=O)C(=O)c1ccccc1-2	PTK2B oligo ant -4.09, FAK inh 57.2 (no result: Ecoli tolC) | FAK inh conf 57.8
